According to PMC7668563 (International journal of molecular biology (Edmond, Okla.), 2020):
Like-named read-outs stand apart in the source and are kept apart here. One block for each compound: values may come before it.

Assays:
[1] = biological target: T1, apo-human transferrin (apo-hTf) (Homo sapiens, UniProt P02787); test: Fluorescence quenching of apo-hTf; assay type: binding; details: for biomolecular quenching rate constant kq: kq=Ksv/τ0; for Stern-Volmer quenching constant Ksv / number of binding sites n: pH 7.4; for quenching association constant Ka: pH 7.4, modified Stern-Volmer
T1 sequence (P02787 20-698): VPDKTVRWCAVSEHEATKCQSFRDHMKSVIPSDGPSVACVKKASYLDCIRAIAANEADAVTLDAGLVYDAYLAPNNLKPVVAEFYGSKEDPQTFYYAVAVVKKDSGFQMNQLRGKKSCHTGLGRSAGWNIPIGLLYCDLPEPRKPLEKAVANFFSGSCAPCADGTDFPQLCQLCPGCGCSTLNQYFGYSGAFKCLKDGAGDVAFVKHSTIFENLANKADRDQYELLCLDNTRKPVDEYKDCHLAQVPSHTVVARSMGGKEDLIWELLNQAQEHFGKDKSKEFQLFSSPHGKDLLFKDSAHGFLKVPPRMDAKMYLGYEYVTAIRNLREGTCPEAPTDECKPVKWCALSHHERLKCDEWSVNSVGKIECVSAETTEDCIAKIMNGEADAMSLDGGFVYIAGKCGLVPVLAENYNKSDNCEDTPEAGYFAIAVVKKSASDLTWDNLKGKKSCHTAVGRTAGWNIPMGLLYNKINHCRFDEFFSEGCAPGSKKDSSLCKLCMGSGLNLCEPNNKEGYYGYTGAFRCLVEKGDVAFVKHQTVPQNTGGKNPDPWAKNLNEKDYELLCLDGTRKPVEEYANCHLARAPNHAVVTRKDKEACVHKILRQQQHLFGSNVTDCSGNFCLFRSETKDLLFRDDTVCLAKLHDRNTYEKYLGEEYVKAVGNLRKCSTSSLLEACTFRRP
How it was run: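 Intrinsic fluorescence of apo-hTf in Tris-HCl pH 7.4 was titrated with test compound (Tris-HCl/2% DMSO). Conditions: excitation 280 nm, emission 290–500 nm, slits 10/5 nm, 1.0 cm quartz cell, at 296, 303, 310 and 317 K, triplicate titrations. Intensities were corrected for inner filter effect using absorbances at excitation and emission wavelengths. Ksv came from Stern-Volmer plots of F0/F vs [Q]; kq = Ksv/τ0 (τ0 ~1.0×10−8); Ka and n came from the modified Stern-Volmer equation.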

[2] = system: human colorectal adenocarcinoma cell line, HT-29; details: cited from earlier work
[3] = system: human breast adenocarcinoma cell line, MCF-7; details: cited from earlier work
[4] = biological target: T1, apo-human transferrin (apo-hTf); test: UV-Vis absorbance titration of apo-hTf; assay type: binding; details: for Ka at 280 nm: absorbance at 280 nm; for Association constants, Ka, 280 nm: absorbance of apo-hTf at 280 nm
[5] = biological target: T1, apo-human transferrin (apo-hTf); test: Thermodynamic parameters of apo-hTf complex formation; assay type: binding; details: for ∆H° / ∆S°: pH 7.4, from Ksv at 296-317 K
How it was run: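 Ksv values were obtained from apo-hTf fluorescence quenching at pH 7.4 at 296, 303, 310 and 317 K. ΔH°, ΔS° and ΔG° were derived from linear regression of ln(Ksv) vs 1/T (Van't Hoff equation).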

[6] = biological target: T1, apo-human transferrin (apo-hTf); test: Far-UV circular dichroism titration of apo-hTf, secondary structure content
How it was run: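 Apo-hTf (4.0×10−7 mol L−1) in 2 mM Tris-HCl pH 7.4 was titrated with a 1.0×10−3 mol L−1 stock of test compound in Tris-HCl/2% DMSO, to final 0–2.4×10−6 mol L−1. Far-UV CD was recorded from 190–250 nm under nitrogen in a 1.0 cm cell: six scans at 100 nm/min. Baseline was buffer ± DMSO at room temperature. α-Helix was derived from MRE at 208 nm; β-sheet and random coil by the CD-RRG method.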

[7] = biological target: T1, apo-human transferrin (apo-hTf); test: Fluorescence resonance energy transfer; assay type: binding; details: for Förster critical energy transfer distance R0 / binding distance r (donor-acceptor): k^2=2/3, n=1.336, ØD=0.118; for efficiency of energy transfer E: room temperature, 1.0×10^−5 mol L^−1 each
How it was run: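 Emission spectrum of 1.0×10−5 mol L−1 apo-hTf and absorption spectrum of 1.0×10−5 mol L−1 test compound were recorded in 20 mM Tris-HCl pH 7.4 at room temperature, 260–450 nm, and their spectral overlap determined. E was calculated from apo-hTf fluorescence without and with equimolar test compound. R0 and donor–acceptor distance r came from Förster equations.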

biomolecular quenching rate constant kq ([1]; 296 K): 1.61e+11 M⁻¹ s⁻¹ | Stern-Volmer quenching constant Ksv ([1]; 296 K): 1610 M⁻¹ | number of binding sites n ([1]; 296 K): 1.16 | quenching association constant Ka ([1]; 296 K): 7800 M⁻¹ | biomolecular quenching rate constant kq ([1]; 303 K): 1.76e+11 M⁻¹ s⁻¹ | Stern-Volmer quenching constant Ksv ([1]; 303 K): 1760 M⁻¹ | number of binding sites n ([1]; 303 K): 1.13 | quenching association constant Ka ([1]; 303 K): 6000 M⁻¹ | biomolecular quenching rate constant kq ([1]; 310 K): 1.89e+11 M⁻¹ s⁻¹ | Stern-Volmer quenching constant Ksv ([1]; 310 K): 1890 M⁻¹ | number of binding sites n ([1]; 310 K): 1.08 | quenching association constant Ka ([1]; 310 K): 4200 M⁻¹ | biomolecular quenching rate constant kq ([1]; 317 K): 2.09e+11 M⁻¹ s⁻¹ | Stern-Volmer quenching constant Ksv ([1]; 317 K): 2090 M⁻¹ | number of binding sites n ([1]; 317 K): 1.04 | quenching association constant Ka ([1]; 317 K): 3200 M⁻¹ | Ka at 280 nm [4]: 2930 M⁻¹ | Ka at 361 nm ([4]; absorbance at 361 nm): 2980 M⁻¹ | Association constants, Ka, 280 nm ([4]; pH 7.4): 2.93 10^3 M^−1 | Association constants, Ka, 361 nm ([4]; absorbance of apo-hTf at 361 nm, pH 7.4): 2.98 10^3 M^−1 | ∆G° ([5]; 296 K): -4.343 kcal/mol | ∆G° ([5]; 303 K): -4.498 kcal/mol | ∆G° ([5]; 310 K): -4.653 kcal/mol | ∆G° ([5]; 317 K): -4.809 kcal/mol | ∆H° [5]: 2.24 kcal/mol | ∆S° [5]: 93.12 J/mol K | other secondary structure content of apo-hTf ([6]; compound concentration 0.4 (M)): 18.3% | random coil content of apo-hTf ([6]; compound concentration 0.4 (M)): 33.7% | α-helix content of apo-hTf ([6]; compound concentration 0.4 (M)): 29.8% | β-sheet content of apo-hTf ([6]; compound concentration 0.4 (M)): 18.2% | other secondary structure content of apo-hTf ([6]; compound concentration 0.8 (M)): 18.4% | random coil content of apo-hTf ([6]; compound concentration 0.8 (M)): 33.8% | α-helix content of apo-hTf ([6]; compound concentration 0.8 (M)): 29.5% | β-sheet content of apo-hTf ([6]; compound concentration 0.8 (M)): 18.3% | other secondary structure content of apo-hTf ([6]; compound concentration 1.2 (M)): 18.6% | random coil content of apo-hTf ([6]; compound concentration 1.2 (M)): 33.9% | α-helix content of apo-hTf ([6]; compound concentration 1.2 (M)): 29.1% | β-sheet content of apo-hTf ([6]; compound concentration 1.2 (M)): 18.4% | other secondary structure content of apo-hTf ([6]; compound concentration 1.6 (M)): 19.1% | random coil content of apo-hTf ([6]; compound concentration 1.6 (M)): 34.1% | α-helix content of apo-hTf ([6]; compound concentration 1.6 (M)): 28.3% | β-sheet content of apo-hTf ([6]; compound concentration 1.6 (M)): 18.5% | other secondary structure content of apo-hTf ([6]; compound concentration 2 (M)): 19.2% | random coil content of apo-hTf ([6]; compound concentration 2 (M)): 34.3% | α-helix content of apo-hTf ([6]; compound concentration 2 (M)): 27.9% | β-sheet content of apo-hTf ([6]; compound concentration 2 (M)): 18.6% | other secondary structure content of apo-hTf ([6]; compound concentration 2.4 (M)): 19.4% | random coil content of apo-hTf ([6]; compound concentration 2.4 (M)): 34.4% | α-helix content of apo-hTf ([6]; compound concentration 2.4 (M)): 27.5% | β-sheet content of apo-hTf ([6]; compound concentration 2.4 (M)): 18.7% | Förster critical energy transfer distance R0 [7]: 4.53 nm | binding distance r (donor-acceptor) [7]: 6.05 nm | efficiency of energy transfer E [7]: 0.15
Compound: C1CCCC1.C1CCCC1.[Cl][W][Cl] [Cp2WCl2]
IC50 ([2]; read-out: IC50 (±SD), HT-29, ref 19): 1000 µM | IC50 ([3]; read-out: IC50 (±SD), MCF-7, ref 19): 630 µM

Compound: [Cl-].[Cl-].[Ti+4].c1cc[cH-]c1.c1cc[cH-]c1 [Cp2TiCl2, titanocene dichloride]
biomolecular quenching rate constant kq ([1]; 296 K): 1.53e+11 M⁻¹ s⁻¹ | Stern-Volmer quenching constant Ksv ([1]; 296 K): 1530 M⁻¹ | number of binding sites n ([1]; 296 K): 1.11 | quenching association constant Ka ([1]; 296 K): 4500 M⁻¹ | biomolecular quenching rate constant kq ([1]; 303 K): 1.68e+11 M⁻¹ s⁻¹ | Stern-Volmer quenching constant Ksv ([1]; 303 K): 1680 M⁻¹ | number of binding sites n ([1]; 303 K): 1.09 | quenching association constant Ka ([1]; 303 K): 4100 M⁻¹ | biomolecular quenching rate constant kq ([1]; 310 K): 1.76e+11 M⁻¹ s⁻¹ | Stern-Volmer quenching constant Ksv ([1]; 310 K): 1760 M⁻¹ | number of binding sites n ([1]; 310 K): 1.07 | quenching association constant Ka ([1]; 310 K): 3600 M⁻¹ | biomolecular quenching rate constant kq ([1]; 317 K): 1.93e+11 M⁻¹ s⁻¹ | Stern-Volmer quenching constant Ksv ([1]; 317 K): 1930 M⁻¹ | number of binding sites n ([1]; 317 K): 1.05 | quenching association constant Ka ([1]; 317 K): 3100 M⁻¹ | IC50 ([2]; read-out: IC50 (±SD), HT-29, ref 82): 413 µM | IC50 ([3]; read-out: IC50 (±SD), MCF-7, ref 82): 570 µM | Ka at 280 nm [4]: 2890 M⁻¹ | Association constants, Ka, 280 nm ([4]; pH 7.4): 2.89 10^3 M^−1 | ∆G° ([5]; 296 K): -4.316 kcal/mol | ∆G° ([5]; 303 K): -4.465 kcal/mol | ∆G° ([5]; 310 K): -4.613 kcal/mol | ∆G° ([5]; 317 K): -4.761 kcal/mol | ∆H° [5]: 1.94 kcal/mol | ∆S° [5]: 88.48 J/mol K | other secondary structure content of apo-hTf ([6]; compound concentration 0.4 (M)): 18.9% | random coil content of apo-hTf ([6]; compound concentration 0.4 (M)): 33.8% | α-helix content of apo-hTf ([6]; compound concentration 0.4 (M)): 29.3% | β-sheet content of apo-hTf ([6]; compound concentration 0.4 (M)): 18% | other secondary structure content of apo-hTf ([6]; compound concentration 0.8 (M)): 18.9% | random coil content of apo-hTf ([6]; compound concentration 0.8 (M)): 33.8% | α-helix content of apo-hTf ([6]; compound concentration 0.8 (M)): 29.1% | β-sheet content of apo-hTf ([6]; compound concentration 0.8 (M)): 18.2% | other secondary structure content of apo-hTf ([6]; compound concentration 1.2 (M)): 18.8% | random coil content of apo-hTf ([6]; compound concentration 1.2 (M)): 33.9% | α-helix content of apo-hTf ([6]; compound concentration 1.2 (M)): 29% | β-sheet content of apo-hTf ([6]; compound concentration 1.2 (M)): 18.3% | other secondary structure content of apo-hTf ([6]; compound concentration 1.6 (M)): 18.9% | random coil content of apo-hTf ([6]; compound concentration 1.6 (M)): 33.9% | α-helix content of apo-hTf ([6]; compound concentration 1.6 (M)): 28.8% | β-sheet content of apo-hTf ([6]; compound concentration 1.6 (M)): 18.4% | other secondary structure content of apo-hTf ([6]; compound concentration 2 (M)): 18.9% | random coil content of apo-hTf ([6]; compound concentration 2 (M)): 34% | α-helix content of apo-hTf ([6]; compound concentration 2 (M)): 28.6% | β-sheet content of apo-hTf ([6]; compound concentration 2 (M)): 18.5% | other secondary structure content of apo-hTf ([6]; compound concentration 2.4 (M)): 19% | random coil content of apo-hTf ([6]; compound concentration 2.4 (M)): 34% | α-helix content of apo-hTf ([6]; compound concentration 2.4 (M)): 28.4% | β-sheet content of apo-hTf ([6]; compound concentration 2.4 (M)): 18.6% | Förster critical energy transfer distance R0 [7]: 5.03 nm | binding distance r (donor-acceptor) [7]: 6.77 nm | efficiency of energy transfer E [7]: 0.144
